Activity calls are given as the source filed them. The rule behind the calls is not given here.

In assay [1] the test system is T-cell. The experiment in a line: Immunostimulating activity in BALb/c mouse CD8+ T cells at 10 uM after 72 hrs by MTT assay. It counts as functional, cell-based. On the technique in general: Tetrazolium assays rely on reduction of a dye to a coloured formazan, in cell work by metabolically active cells.
Assay [2] deals with Splenocyte. The experiment in a line: Immunostimulating activity in concanavalin A-stimulated BALb/c mouse splenocytes assessed as increase in IL4 secretion at 10 uM after 72 hrs by ELISA. It is filed as functional. A digest of the protocol:
(§1)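 IL-4, IL-2 and IFN-γ measured by mouse ELISA in supernatants of total splenocyte cultures. Cultures contained concanavalin A (printed as 20 μM) plus compound at 5, 10 or 50 μM. Compared with Con A alone. Means ± SEM of at least three independent experiments.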
(An ELISA detects its analyte on a solid surface through an enzyme-linked reagent.)

A short description of assay [3]: Immunostimulating activity in BALb/c mouse splenocytes assessed as increase in concanavalin A-induced cell proliferation at 50 uM after 72 hrs by MTT assay. It counts as functional, Splenocyte. A digest of the protocol: (§2)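 Mouse splenocytes co-treated with concanavalin A and compound at 5, 10, 25, 50 or 100 μM. Incubated 72 h at 37 °C under 5% CO₂, then proliferation read by MTT. Result expressed as % increase relative to Con A alone. Means ± SEM of at least three independent experiments.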

The test system of assay [4] is B. Put plainly: Immunostimulating activity in BALb/c mouse CD19+ B cells at 10 uM after 72 hrs by MTT assay. It counts as functional, cell-based.
The test system of assay [5] is Splenocyte. Put plainly: Immunostimulating activity in concanavalin A-stimulated BALb/c mouse splenocytes assessed as increase in IFNgamma secretion at 10 uM after 72 hrs by ELISA. It counts as functional. In a few lines:
as §1

The nature of assay [6]: Immunostimulating activity in BALb/c mouse splenocytes assessed as increase in concanavalin A-induced cell proliferation at 25 uM after 72 hrs by MTT assay. It is filed as functional, Splenocyte. In a few lines: as §2
In assay [7] the test system is T-cell. Put plainly: Immunostimulating activity in BALb/c mouse CD3+ T cells at 10 uM after 72 hrs by MTT assay. It is filed as functional, cell-based.
For assay [8], the system named is Splenocyte. Put plainly: Immunostimulating activity in concanavalin A-stimulated BALb/c mouse splenocytes assessed as increase in IL2 secretion at 10 uM after 72 hrs by ELISA. It is filed as functional. A digest of the protocol:
as §1

Assay [9] deals with T-cell. The experiment in a line: Immunostimulating activity in BALb/c mouse CD4+ T cells at 10 uM after 72 hrs by […]. It counts as functional, cell-based. In a few lines:
(§3)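 CD3+, CD4+ and CD8+ T cells and CD19+ B cells from splenocyte cultures quantified by flow cytometry. Compound at 5, 10 or 50 μM, compared with Con A-treated cells. Means ± SEM of at least three independent experiments.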

Assay [10] can be described thus: (§4) Immunostimulating activity in BALb/c mouse splenocytes assessed as increase in concanavalin A-induced cell proliferation at 5 uM after 72 hrs by MTT assay. It is filed as functional, Splenocyte. In a few lines:
as §2

Assay [11] in a line: Immunostimulating activity in BALb/c mouse splenocytes assessed as increase in concanavalin A-induced cell proliferation at 100 uM after 72 hrs by MTT assay. It counts as functional, Splenocyte. A digest of the protocol: as §2
Assay [12] in a line: Immunostimulating activity in BALb/c mouse splenocytes assessed as increase in concanavalin A-induced cell proliferation at 10 uM after 72 hrs by MTT assay. It is filed as functional, Splenocyte. In a few lines:
as §2

The subject of assay [13] is Splenocyte. Put plainly: Immunostimulating activity in BALb/c mouse splenocytes assessed as cell proliferation at 5 to 100 uM after 72 hrs by MTT assay. It counts as functional, cell-based. A digest of the protocol: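 Mouse splenocytes exposed to compound without concanavalin A. Proliferation measured by MTT after 72 h at 37 °C, 5% CO₂.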
Assay [14] relates to T-cell. Put plainly: Immunostimulating activity in BALb/c mouse CD4+ T cells at 50 uM after 72 hrs by MTT assay. It counts as functional, cell-based.
The test system of assay [15] is Splenocyte. The experiment in a line: Immunostimulating activity in concanavalin A-stimulated BALb/c mouse splenocytes assessed as increase in IL2 secretion at 50 uM after 72 hrs by ELISA. It counts as functional. A digest of the protocol:
as §1

Assay [16] deals with Splenocyte. Put plainly: Immunostimulating activity in concanavalin A-stimulated BALb/c mouse splenocytes assessed as increase in IFNgamma secretion at 50 uM after 72 hrs by ELISA. It counts as functional. In a few lines: as §1
Assay [17] deals with B. Put plainly: Immunostimulating activity in BALb/c mouse CD19+ B cells at 50 uM after 72 hrs by MTT assay. It is filed as functional, cell-based.
Assay [18] deals with Splenocyte. Put plainly: Immunostimulating activity in concanavalin A-stimulated BALb/c mouse splenocytes assessed as increase in IL4 secretion at 50 uM after 72 hrs by ELISA. It counts as functional. In a few lines: as §1
Assay [19] deals with T-cell. The experiment in a line: Immunostimulating activity in BALb/c mouse CD8+ T cells at 50 uM after 72 hrs by […]. It is filed as functional, cell-based. In a few lines: as §3
The subject of assay [20] is T-cell. Put plainly: Immunostimulating activity in BALb/c mouse CD3+ T cells at 50 uM after 72 hrs by […]. It is filed as functional, cell-based. A digest of the protocol: as §3
Assay [21] deals with T-cell. The experiment in a line: Immunostimulating activity in BALb/c mouse CD3+ T cells at 5 uM after 72 hrs by […]. It counts as functional, cell-based. A digest of the protocol:
as §3

In assay [22] the test system is T-cell. Put plainly: Immunostimulating activity in BALb/c mouse CD4+ T cells at 5 uM after 72 hrs by MTT assay. It counts as functional, cell-based.
In assay [23] the test system is Splenocyte. Put plainly: Immunostimulating activity in concanavalin A-stimulated BALb/c mouse splenocytes assessed as increase in IFNgamma secretion at 5 uM after 72 hrs by ELISA. It is filed as functional, cell-based. In a few lines: as §1
Assay [24] concerns B. The experiment in a line: Immunostimulating activity in BALb/c mouse CD19+ B cells at 5 uM after 72 hrs […]. It counts as functional, cell-based. A digest of the protocol:
as §3

Assay [25] can be described thus: Immunostimulating activity in BALb/c mouse splenocytes assessed as increase in LPS-induced cell proliferation at 5 uM after 72 hrs by MTT assay. It counts as functional, Splenocyte. A digest of the protocol:
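Splenocyte proliferation induced by LPS, with compound added at 5 μM. Reported as % increase over LPS-treated cells. Means ± SEM of at least three independent experiments.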

The subject of assay [26] is T-cell. Put plainly: Immunostimulating activity in BALb/c mouse CD8+ T cells at 5 uM after 72 hrs […]. It is filed as functional, cell-based. A digest of the protocol: as §3
For assay [27], the system named is Splenocyte. Put plainly: Immunostimulating activity in concanavalin A-stimulated BALb/c mouse splenocytes assessed as increase in IL2 secretion at 5 uM after 72 hrs by ELISA. It counts as functional. A digest of the protocol:
as §1

In assay [28] the test system is Splenocyte. Put plainly: Immunostimulating activity in concanavalin A-stimulated BALb/c mouse splenocytes assessed as increase in IL4 secretion at 5 uM after 72 hrs by ELISA. It is filed as functional. A digest of the protocol: as §1
Assay [29] concerns Splenocyte. Described as §4. It is filed as functional. In a few lines: as §2

With `CN1C(=O)CS[C@H]1[C@H]1O[C@H](CO)[C@@H](O)[C@@H]1O`, the outcome in [1], in [4] and in assay [13] was inactive. Moreover, the Activity in [2] was found to be 43%; in assay [3], 35%; in [5], 21%; in assay [6], 138%; in assay [8], 78%; in assay [10], 28%. Moreover, the figures for the Activity in [11] and in [12] were 245% and 290%, respectively. Further, the result in [7] and in assay [9] was Active.

With `CCCCN1C(=O)CS[C@H]1[C@H]1O[C@H](CO)[C@@H](O)[C@@H]1O`, the Activity in [3], in [6], in assay [10], in assay [11] and in [12] was under 50% throughout.

`CCCCCCCCN1C(=O)CS[C@@H]1[C@H]1O[C@H](CO)[C@@H](O)[C@@H]1O`: the Activity in assay [3], in assay [6], in assay [10], in assay [11] and in [12] was under 50% in each case.

For `CN1C(=O)CS[C@@H]1[C@H]1O[C@H](CO)[C@@H](O)[C@@H]1O`, the result in assay [14] and in assay [20] was Active. The Activity in assay [3] came out at 327%; in [15], 37%; in assay [6] it was 91%; in assay [16] it was 30%; in [18], 42%; in assay [10] it was 111%. In addition, the Activity in assay [11] is given as 230%; in assay [12] it was 98%. Besides, the result in [17], in assay [13] and in assay [19] was inactive.

With `CCCCCCCCCCCCCCCCCCN1C(=O)CS[C@@H]1[C@H]1O[C@H](CO)[C@@H](O)[C@@H]1O`, the Activity in assay [3], in assay [6], in [10], in [11] and in [12] was under 50% each time.

As for `O=C1CS[C@H]([C@H]2O[C@H](CO)[C@@H](O)[C@@H]2O)N1c1ccccc1`, the result in assay [21], in [22] and in assay [24] was Active. Also, the Activity in assay [3] is recorded as 171%; in assay [6], under 50%; in assay [25], 238%; in assay [10], 166%; in assay [27], 138%; in assay [12], under 50%. In addition, in assay [28], the Activity is on record as 41%. Also, the result in assay [23], in assay [26] and in assay [13] was inactive.

With `CCCCCCCCCCCCCCCCCCN1C(=O)CS[C@H]1[C@H]1O[C@H](CO)[C@@H](O)[C@@H]1O`, the Activity in assay [3], in assay [6], in [10], in [11] and in [12] was under 50% throughout.

Turning to `CCCCCCCCN1C(=O)CS[C@H]1[C@H]1O[C@H](CO)[C@@H](O)[C@@H]1O`, the Activity in assay [3], in assay [6], in [10], in [11] and in [12] was under 50% each time.

With `CCCCN1C(=O)CS[C@@H]1[C@H]1O[C@H](CO)[C@@H](O)[C@@H]1O`, the Activity in assay [3], in assay [6], in [10], in [11] and in assay [12] was under 50% in each case.

Turning to `O=C1CS[C@@H]([C@H]2O[C@H](CO)[C@@H](O)[C@@H]2O)N1c1ccccc1`, the outcome in [21], in assay [22], in assay [24] and in assay [29] was Active. Further, the Activity is under 50% in assay [3]; under 50% in [6]; 117% in assay [25]; 99% in assay [27]; under 50% in assay [11]; under 50% in assay [12]. In [28], the Activity worked out at 39%. Also, the outcome in [23], in assay [26] and in assay [13] was inactive.

The record behind these values is ChEMBL document CHEMBL2169880, “Synthesis of C-Pseudonucleosides Bearing Thiazolidin-4-one as a Novel Potential Immunostimulating Agent” (2011).
